A short description of series [1]: Cytotoxicity against rat L6 cells after 72 hrs by microplate alamar blue assay. It is filed as cell-based. An outline of the steps: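 Rat skeletal myoblast L-6 cells, 4 × 10^4/well in RPMI 1640 with L-glutamine and 10% FBS, were given seven threefold dilutions (90 to 0.123 μg/ml) for 72 h. Alamar Blue was added for 2 h and fluorescence read at ex 536/em 588 nm. Tested in duplicate, assay repeated at least once.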
A general note: Alamar Blue is a resazurin reagent that responds to reducing activity.

A short description of series [2]: Selectivity index, CC50 for rat L-6 cells to IC50 for erythrocytic stage of chloroquine - and pyrimethamine-resistant Plasmodium falciparum K1. It is filed as functional. A digest of the protocol: (§1)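 K1 erythrocytic stages were cultured in hypoxanthine-free RPMI 1640 with Albumax, A+ RBC at 2.5% hematocrit and 0.3% parasitemia. DMSO stocks were 10 mg/ml; seven twofold dilutions covered 5 to 0.156 μg/ml. Plates were held at 37°C in 4% CO2/3% O2/93% N2 for 48 h, then 0.5 μCi [3H]hypoxanthine was added for 24 h and scintillation counted. IC50 from sigmoidal curves. SI = L-6 CC50/IC50.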

For another series, the system named is Plasmodium falciparum. Nature of the series: Antiplasmodial activity against erythrocytic stage of chloroquine - and pyrimethamine-resistant Plasmodium falciparum K1 assessed as [3H]hypoxanthine incorporation after 48 hrs. Type of series: functional, organism-based. A digest of the protocol: as §1
A further series concerns Leishmania donovani. Nature of the series: Antileishmanial activity against Leishmania donovani MHOM/ET/67/L82 amastigote after 72 hrs. The settings on record: MHOM/ET/67/L82, 72 h. It is filed as functional, organism-based. A digest of the protocol: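 Axenic amastigotes were grown at 37°C under 5% CO2 in SM medium, pH 5.4, with 10% heat-inactivated FBS. 10^5 per well were exposed 72 h to serial dilutions (30 to 0.041 μg/ml). Alamar Blue was added for 2 h, then fluorescence read at ex 536/em 588 nm as % of control. IC50 came from sigmoidal curves. Duplicates, repeated at least once.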

Series [3] can be described thus: Selectivity index, CC50 for rat L-6 cells to IC50 for Trypanosoma cruzi Tulahuen C2C4 trypomastigote. It is filed as functional. An outline of the steps: (§2)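 T. cruzi Tulahuen C2C4 (LacZ) trypomastigotes, 5,000/well, were added to rat L-6 myoblasts seeded 24 h earlier in RPMI 1640 with 10% FBS. After 48 h the medium was replaced with seven threefold drug dilutions (90 to 0.123 μg/ml) and incubated 96 h. CPRG-Nonidet was added and read at 540 nm after 2–6 h to give IC50. Duplicates, assay repeated at least once. SI = L-6 CC50/parasite IC50.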

The subject of another series is Trypanosoma cruzi. Nature of the series: Antitrypanosomal activity against Trypanosoma cruzi Tulahuen C2C4 trypomastigote after 48 hrs. Type of series: functional, organism-based. The settings on record: Tulahuen C2C4, 48 h. An outline of the steps:
as §2

Series [4] can be described thus: Selectivity index, CC50 for rat L-6 cells to IC50 for Trypanosoma brucei rhodesiense ST1B900 trypomastigote […]. Type of series: functional. An outline of the steps:
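Bloodstream-form STIB900, 10^4/well in supplemented MEM with 15% heat-inactivated horse serum, were exposed to seven threefold dilutions (90 to 0.123 μg/ml) for 72 h at 37°C, 5% CO2. Alamar Blue was added for 2–4 h, then fluorescence read at ex 536/em 588 nm. SI = L-6 CC50/IC50. Duplicates, repeated at least once.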

In series [5] the test system is Trypanosoma brucei rhodesiense. The series is described as follows: Antitrypanosomal activity against Trypanosoma brucei rhodesiense ST1B900 trypomastigote infected in NMR1 mouse assessed as survival of mouse at 50 mg/kg, ip administered on day 3 post infection for 4 days. It is filed as functional, organism-based. Also on record: dose 50 mg/kg.

Structures are written as SMILES. The source made the active and inactive calls. The rule behind the calls is not given here.

Usually CC50 stands for the concentration that lowers cell viability or growth by half. A word on the IC50: it is the concentration that gives 50% inhibition. In turn, `N=C(N)NCCCCCCCCCNC(=N)N.O=S(=O)(O)O` had a CC50 at 72 h in series [1] of more than 265 µM. In addition, the “Selectivity Index” value in series [2] is on record as more than 3162. Besides, the IC50 in the series on Plasmodium falciparum was 0.084 µM.
Regarding `CCC(=O)N(CCCCCCCCCCCCN/C(=N/C(=O)OC(C)(C)C)NC(=O)OC(C)(C)C)C1CCN(CCc2ccccc2)CC1`, the IC50 with Leishmania donovani was 5.78 µM; in the series on Plasmodium falciparum, 0.41 µM; with Trypanosoma cruzi, 5.2 µM. The same molecule registered a CC50 at 72 h in series [1] of 7.54 µM. Moreover, the “Selectivity Index” value in series [3] is given as less than 3; in series [2] it was 18.
`O=[N+]([O-])c1cccc(NC2CCN(CCc3ccccc3)CC2)c1`: the IC50 in the series with Leishmania donovani is 23.2 µM; with Plasmodium falciparum it was 10.6 µM; in the series on Trypanosoma cruzi it was 46.1 µM. Besides, in series [1], it took 257 µM to reach half-maximal cytotoxicity (CC50 at 72 h).
For the molecule `CCC(=O)N(CCCCCCCCCCCCNC(=O)OC(C)(C)C)C1CCN(CCc2ccccc2)CC1`, the IC50 was 6.2 µM with Leishmania donovani, 1.32 µM in the series on Plasmodium falciparum and 8.07 µM in the series with Trypanosoma cruzi. Besides, the CC50 at 72 h in series [1] worked out at 13.8 µM. In series [3], the “Selectivity Index” value is given as less than 3.
Consider `CCC(=O)N(CCCCCCCCN/C(=N/C(=O)OC(C)(C)C)NC(=O)OC(C)(C)C)C1CCN(CCc2ccccc2)CC1`, for which the concentration for half-maximal inhibition (IC50) in the series on Leishmania donovani stood at 14.8 µM; in the series on Plasmodium falciparum, 0.6 µM; in the series with Trypanosoma cruzi it was 12.3 µM. This molecule registered a half-maximal cytotoxic concentration (CC50) at 72 h in series [1] of 21.5 µM. Besides, the “Selectivity Index” value in series [2] was determined as 35.
Turning to `CCC(=O)N(CCCCCCCCCNC(=O)OC(C)(C)C)C1CCN(CCc2ccccc2)CC1`, the IC50 in the series with Leishmania donovani is 34.8 µM; in the series with Plasmodium falciparum, 1.43 µM; in the series on Trypanosoma cruzi, 11.7 µM. The same molecule gave a CC50 at 72 h in series [1] of 16 µM.
For `CC(C)(C)OC(=O)NCCCNC1CCN(CCc2ccccc2)CC1`, in that order: 68.9 µM, 2.08 µM, 55.4 µM and 129 µM.
As to `CC(C)(C)OC(=O)NCc1cccc(CNC2CCN(CCc3ccccc3)CC2)c1`, the IC50 amounted to 78.1 µM with Leishmania donovani, 1.66 µM with Plasmodium falciparum and 17.3 µM in the series on Trypanosoma cruzi. The molecule also displayed a CC50 at 72 h in series [1] of 111 µM. Moreover, the “Selectivity Index” value in series [4] stood at 219.
On to `CC(C)(C)OC(=O)NCCCCCCCCNC1CCN(CCc2ccccc2)CC1`, for which the IC50 with Leishmania donovani was more than 69 µM; in the series on Plasmodium falciparum, 0.62 µM; in the series with Trypanosoma cruzi, 5.72 µM. The molecule also showed a CC50 at 72 h in series [1] of 15.5 µM. The “Selectivity Index” value in series [3] is listed as less than 3; in series [2], 25; in series [4] it was 130. Besides, the result in series [5] was inactive.
In turn, `N=C(N)NCCCCCCCCNC(=N)N.O=S(=O)(O)O` registered a CC50 at 72 h in series [1] of more than 276 µM. In addition, the “Selectivity Index” value in series [2] is given as more than 2608. Moreover, in the series on Plasmodium falciparum, the concentration for half-maximal inhibition (IC50) came out at 0.106 µM.
On to `CC(C)(C)OC(=O)NCCCCNC1CCN(CCc2ccccc2)CC1`, for which the concentration for half-maximal inhibition (IC50) in the series with Leishmania donovani is more than 80 µM; with Plasmodium falciparum, 1.28 µM; with Trypanosoma cruzi it was 56.3 µM. The CC50 at 72 h in series [1] amounted to 155 µM.
Consider `CC(C)(C)OC(=O)NCCCCCCCNC1CCN(CCc2ccccc2)CC1`, for which the IC50 with Leishmania donovani is more than 72 µM; with Plasmodium falciparum, 0.77 µM; with Trypanosoma cruzi, 11.9 µM. In series [1], this molecule came in with a CC50 at 72 h of 32.9 µM. Further, the “Selectivity Index” value in series [2] worked out at 42; in series [4], 41.
Take `CC(C)(C)OC(=O)NCCNC1CCN(CCc2ccccc2)CC1`: the figures for the 50% inhibitory concentration (IC50) with Leishmania donovani, in the series with Plasmodium falciparum and in the series with Trypanosoma cruzi were 81.2 µM, 2.06 µM and 55.5 µM, respectively. The molecule further displayed a CC50 at 72 h in series [1] of 174 µM.
Take `CC(C)(C)OC(=O)NCCCCCNC1CCN(CCc2ccccc2)CC1`: the IC50 in the series on Leishmania donovani is more than 77 µM; with Plasmodium falciparum, 1.53 µM; with Trypanosoma cruzi, 69 µM. The CC50 at 72 h in series [1] was determined as 95.6 µM.
On to `CC(C)(C)OC(=O)NCCCCCCNC1CCN(CCc2ccccc2)CC1`, for which the concentration for half-maximal inhibition (IC50) in the series with Leishmania donovani is more than 74 µM; with Plasmodium falciparum it was 0.9 µM; with Trypanosoma cruzi, 28.6 µM. Moreover, it took 39.3 µM to reach half-maximal cytotoxicity in series [1] (CC50 at 72 h). Besides, the “Selectivity Index” value in series [2] was determined as 43; in series [4] it was 36.
`CCC(=O)N(CCCN/C(=N/C(=O)OC(C)(C)C)NC(=O)OC(C)(C)C)C1CCN(CCc2ccccc2)CC1`: the figures for the half-inhibitory concentration (IC50) in the series on Leishmania donovani, in the series on Plasmodium falciparum and in the series on Trypanosoma cruzi were 31 µM, 1.35 µM and more than 53 µM, respectively. Also, in series [1], the half-maximal cytotoxic concentration (CC50) at 72 h amounted to 80.7 µM.
As to `CCC(=O)N(CCCCCCN/C(=N/C(=O)OC(C)(C)C)NC(=O)OC(C)(C)C)C1CCN(CCc2ccccc2)CC1`, the results for the IC50 in the series on Leishmania donovani, in the series on Plasmodium falciparum and with Trypanosoma cruzi were 13.2 µM, 0.85 µM and 23.2 µM, respectively. Also, the CC50 at 72 h in series [1] was found to be 24.9 µM. Also, the “Selectivity Index” value in series [2] worked out at 29.
Take `CCCCCCCCCCCCCCCCOP(=O)([O-])OCC[N+](C)(C)C` [MILTEFOSINE]: half-maximal inhibition in the series with Leishmania donovani (IC50) required 0.205 µM.
With `CC(C)(C)OC(=O)NCCCCCCCCCCCCNC1CCN(CCc2ccccc2)CC1`, the IC50 in the series with Leishmania donovani turned out to be 17.8 µM; in the series on Plasmodium falciparum, 0.32 µM; in the series on Trypanosoma cruzi it was 3.16 µM. In addition, in series [1], the half-maximal cytotoxic concentration (CC50) at 72 h worked out at 8.2 µM. The “Selectivity Index” value is less than 3 in series [3], 25 in series [2] and 52 in series [4].
On to `CC(C)(C)OC(=O)NCCCCCCCCCNC1CCN(CCc2ccccc2)CC1`, for which the IC50 in the series on Leishmania donovani is more than 67 µM; in the series with Plasmodium falciparum it was 0.36 µM; in the series with Trypanosoma cruzi, 3.73 µM. Also, in series [1], it took 6.05 µM to reach half-maximal cytotoxicity (CC50 at 72 h). For the same molecule, the “Selectivity Index” value in series [3] is reported as less than 3; in series [2] it was 16; in series [4], 48.
In series [1], `N=C(N)NCCCCCCNC(=N)N.O=S(=O)(O)O` had a cytotoxic concentration (CC50) at 72 h of more than 302 µM. In addition, the “Selectivity Index” value in series [2] was more than 679. In addition, the half-maximal inhibitory concentration (IC50) in the series with Plasmodium falciparum stood at 0.445 µM.
The molecule `CCCCCCCCCCCCCNC(=N)N.O=S(=O)(O)O` [AMINO(TRIDECYLAMINO)METHANIMINIUM HYDROGENSULFATE] had a CC50 at 72 h in series [1] of 19.6 µM. The “Selectivity Index” value in series [2] is reported as 2.4. The concentration for half-maximal inhibition (IC50) in the series on Plasmodium falciparum is 7.98 µM.
Take `CCC(=O)N(CCN/C(=N/C(=O)OC(C)(C)C)NC(=O)OC(C)(C)C)C1CCN(CCc2ccccc2)CC1`: the IC50 came to 19.1 µM in the series with Leishmania donovani, 1.85 µM in the series on Plasmodium falciparum and 36.8 µM in the series with Trypanosoma cruzi. In addition, in series [1], the CC50 at 72 h was determined as 35.6 µM.
